Reference: ChEMBL document CHEMBL1649314, “Experimental murine scedosporiosis: histopathology and azole treatment” (2010)
In brackets after ≈: the same amount, converted by molar mass. Activity calls are given as the source filed them. No cut-off for these calls is given here.

What was measured:
[1] = Antifungal activity against Scedosporium aurantiacum IHEM 15458 infected in immunosuppressed OF1 mouse assessed as prolonged survival of mouse at 1.5 mg/kg/day, ip administered 24 hrs postinfection for 10 days measured after 20 days; type: functional, organism-based
Method in brief: (§1)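 Male OF1 mice immunosuppressed 1 day before infection with cyclophosphamide 200 mg/kg i.p. plus 5-fluorouracil 150 mg/kg i.v. Infection: 1 × 10^4 CFU of PDA-grown conidia in 0.2 ml saline via lateral tail vein. Treatment 1.5 mg/kg/day i.p., started 24 h post-challenge, given for 10 days; 10 mice/group; checked daily to day 20. Kaplan-Meier mean survival, log rank test.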

[2] = system: Scedosporium apiospermum; experiment: Antifungal activity against Scedosporium apiospermum IHEM 14464 infected in immunosuppressed OF1 mouse assessed as reduction in kidney fungal burden at 1.5 mg/kg/day, ip administered 24 hrs postinfection for 10 days measured after 20 days; type: functional, organism-based
[3] = system: Scedosporium apiospermum; experiment: Antifungal activity against Scedosporium apiospermum CBS 117407 infected in immunosuppressed OF1 mouse assessed as reduction in kidney fungal burden at 1.5 mg/kg/day, ip administered 24 hrs postinfection for 10 days measured after 20 days; type: functional, organism-based
[4] = Antifungal activity against Scedosporium aurantiacum CBS 116910 infected in immunosuppressed OF1 mouse assessed as prolonged survival of mouse at 1.5 mg/kg/day, ip administered 24 hrs postinfection for 10 days measured after 20 days; type: functional, organism-based; method in brief: as §1
[5] = system: Scedosporium boydii; experiment: Antifungal activity against Scedosporium boydii FMR 6694 infected in immunosuppressed OF1 mouse assessed as reduction in kidney fungal burden at 1.5 mg/kg/day, ip administered 24 hrs postinfection for 10 days measured after 20 days; type: functional, organism-based
[6] = system: Scedosporium boydii; experiment: Antifungal activity against Scedosporium boydii FMR 8627 by broth dilution method; type: functional
[7] = system: Scedosporium apiospermum; experiment: Antifungal activity against Scedosporium apiospermum IHEM 14464 infected in immunosuppressed OF1 mouse assessed as prolonged survival of mouse at 1.5 mg/kg/day, ip administered 24 hrs postinfection for 10 days measured after 20 days; type: functional, organism-based; method in brief: as §1
[8] = system: Scedosporium boydii; experiment: Antifungal activity against Scedosporium boydii FMR 8627 infected in immunosuppressed OF1 mouse assessed as reduction in kidney fungal burden at 1.5 mg/kg/day, ip administered 24 hrs postinfection for 10 days measured after 20 days; type: functional, organism-based
[9] = system: Scedosporium boydii; experiment: Antifungal activity against Scedosporium boydii FMR 8627 infected in immunosuppressed OF1 mouse assessed as prolonged survival of mouse at 1.5 mg/kg/day, ip administered 24 hrs postinfection for 10 days measured after 20 days; type: functional, organism-based; method in brief: as §1
[10] = system: Scedosporium aurantiacum; experiment: Antifungal activity against Scedosporium aurantiacum IHEM 15458 infected in immunosuppressed OF1 mouse assessed as reduction in kidney fungal burden at 1.5 mg/kg/day, ip administered 24 hrs postinfection measured on day 4 postinfection
[11] = Antifungal activity against Scedosporium aurantiacum IHEM 15458 by broth dilution method; type: functional
[12] = system: Scedosporium boydii; experiment: Antifungal activity against Scedosporium boydii FMR 6694 by broth dilution method; type: functional
[13] = Antifungal activity against Scedosporium aurantiacum CBS 116910 by broth dilution method; type: functional
[14] = system: Scedosporium boydii; experiment: Antifungal activity against Scedosporium boydii FMR 6694 infected in immunosuppressed OF1 mouse assessed as prolonged survival of mouse of mouse at 1.5 mg/kg/day, ip administered 24 hrs postinfection for 10 days measured after 20 days; type: functional, organism-based; method in brief: as §1
[15] = system: Scedosporium apiospermum; experiment: Antifungal activity against Scedosporium apiospermum IHEM 14464 by broth dilution method; type: functional
[16] = system: Scedosporium apiospermum; experiment: Antifungal activity against Scedosporium apiospermum CBS 117407 by broth dilution method; type: functional
[17] = system: Scedosporium apiospermum; experiment: Antifungal activity against Scedosporium apiospermum CBS 117407 infected in immunosuppressed OF1 mouse assessed as prolonged survival of mouse at 1.5 mg/kg/day, ip administered 24 hrs postinfection for 10 days measured after 20 days; type: functional, organism-based; method in brief: as §1
[18] = system: Scedosporium aurantiacum; experiment: Antifungal activity against Scedosporium aurantiacum CBS 116910 infected in immunosuppressed OF1 mouse assessed as reduction in kidney fungal burden at 1.5 mg/kg/day, ip administered 24 hrs postinfection for 10 days measured after 20 days; type: functional, organism-based

MIC [6]: 8 µg/mL (≈ 8.66 µM) | MIC [11]: 32 µg/mL (≈ 34.6 µM) | MIC [12]: 32 µg/mL (≈ 34.6 µM) | MIC [13]: 32 µg/mL (≈ 34.6 µM) | MIC [15]: 32 µg/mL (≈ 34.6 µM) | MIC [16]: 8 µg/mL (≈ 8.66 µM)
SMILES: C[C@@H]1[C@H](O)[C@@H](C)/C=C/C=C/C=C/C=C/C=C/C=C/C=C/[C@H](O[C@@H]2O[C@H](C)[C@@H](O)[C@H](N)[C@@H]2O)C[C@@H]2O[C@](O)(C[C@@H](O)C[C@@H](O)[C@H](O)CC[C@@H](O)C[C@@H](O)CC(=O)O[C@H]1C)C[C@H](O)[C@H]2C(=O)O [AMPHOTERICIN B]
Activity [1]: inactive | Activity [2]: inactive | Activity [3]: inactive | Activity [4]: inactive | Activity [5]: inactive | Activity [7]: inactive | Activity [8]: inactive | Activity [9]: inactive | Activity [10]: inactive | Activity [14]: inactive | Activity [17]: inactive | Activity [18]: inactive
